ChEMBL document CHEMBL5335797, “Design, Synthesis, and Evaluation of New 1H-Benzo[d]imidazole Based PqsR Inhibitors as Adjuvant Therapy for Pseudomonas aeruginosa Infections” (J Med Chem, 2024)
Each block holds one molecule with its values, some of them ahead of it. Calls of active or inactive are those of the source. The rule behind the calls is not given here.

Key:
[1] = Inhibition of Pseudomonas aeruginosa pqsA-lux complex expressed in Pseudomonas aeruginosa PA14 by bioluminescent reporter assay
Summary of the method: (§1)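 Reporter strains PAO1-L and PA14 carrying chromosomal mCTX::PpqsA-lux, grown in LB at 37 °C. Inhibition read as reduced luminescence. Single-point screen at 10 μM from 10 mM DMSO stock; dose–response curves in both strains; mean ± SD, n = 2.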

[2] = Inhibition of Pseudomonas aeruginosa pqsA-lux complex expressed in Pseudomonas aeruginosa PAO1-L by bioluminescent reporter assay; summary of the method: as §1
[3] = target: T1, Transcriptional regulator MvfR (Pseudomonas aeruginosa PA14) (UniProt A0A072ZLE6); assay: Antagonist activity at PqsR in wild-type Pseudomonas aeruginosa PAO1-L assessed as inhibition of pyocyanin level at 3 times IC50 incubated for 16 hrs by absorbance based assay relative to control; details: filed as antagonist
T1 sequence (whole entry): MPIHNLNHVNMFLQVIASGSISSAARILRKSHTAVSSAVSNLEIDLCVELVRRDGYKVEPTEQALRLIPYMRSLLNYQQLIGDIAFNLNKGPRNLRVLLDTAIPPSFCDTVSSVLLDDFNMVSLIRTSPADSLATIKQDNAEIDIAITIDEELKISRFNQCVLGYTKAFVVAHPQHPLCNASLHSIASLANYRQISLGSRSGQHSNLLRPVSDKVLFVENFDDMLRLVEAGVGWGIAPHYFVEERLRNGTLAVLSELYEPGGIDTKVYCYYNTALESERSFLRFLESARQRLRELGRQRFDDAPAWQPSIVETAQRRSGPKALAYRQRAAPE

[4] = target: T1, Transcriptional regulator MvfR (Pseudomonas aeruginosa PA14); assay: Antagonist activity at PqsR in Pseudomonas aeruginosa LESB58 clinical isolate assessed as inhibition of pyocyanin level at 200 nM incubated for 16 hrs by absorbance based assay; details: filed as antagonist
[5] = target: T1, Transcriptional regulator MvfR (Pseudomonas aeruginosa PA14); assay: Antagonist activity at PqsR in Pseudomonas aeruginosa IPCD1350 clinical isolate assessed as inhibition of pyocyanin level at 200 nM incubated for 16 hrs by absorbance based assay; details: filed as antagonist
[6] = target: T1, Transcriptional regulator MvfR (Pseudomonas aeruginosa PA14); assay: Antagonist activity at PqsR in wild-type Pseudomonas aeruginosa PA14 assessed as reduction in HQNO level at 0.2 uM by LCMS/MS analysis relative to control; parameters: scale not given: the % may be the effect or the level left
[7] = target: T1, Transcriptional regulator MvfR (Pseudomonas aeruginosa PA14); assay: Antagonist activity at PqsR in Pseudomonas aeruginosa IPCD1331 clinical isolate assessed as reduction in HQNO level at 0.2 uM by LCMS/MS analysis relative to control; parameters: scale not given: the % may be the effect or the level left
[8] = target: T1, Transcriptional regulator MvfR (Pseudomonas aeruginosa PA14); assay: Antagonist activity at PqsR in Pseudomonas aeruginosa IPCD1350 clinical isolate assessed as reduction in HQNO level at 0.2 uM by LCMS/MS analysis relative to control; parameters: scale not given: the % may be the effect or the level left
Pseudomonas aeruginosa [9] = assay: Potentiation of Ciprofloxacin-induced antibiofilm activity in Pseudomonas aeruginosa PAO1-L at 10 uM incubated for 6 to 24 hrs by SYTO9/PI staining based confocal laser scanning microscopy; type: functional, organism-based; details: time 6-24 hrs
Summary of the method: (§2)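 PAO1-L biofilms grown on glass coverslips in a rolling bioreactor (20 rpm) in FAB 10 mM glucose, inoculated at OD600 0.01, 30 °C for 24 h with 10 μM compound from the start. Then PBS wash and 6 or 24 h in fresh medium with 60 μg/mL ciprofloxacin, 20 μM compound, or both. LIVE/DEAD BacLight staining, CLSM; live/dead ratios against untreated.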

[10] = target: T1, Transcriptional regulator MvfR (Pseudomonas aeruginosa PA14); assay: Antagonist activity at PqsR in Pseudomonas aeruginosa IPCD48 clinical isolate assessed as reduction in HQNO level at 0.2 uM by LCMS/MS analysis relative to control; parameters: scale not given: the % may be the effect or the level left
[11] = target: T1, Transcriptional regulator MvfR (Pseudomonas aeruginosa PA14); assay: Antagonist activity at PqsR in Pseudomonas aeruginosa IPCD1331 clinical isolate assessed as reduction in PQS level at 0.2 uM by LCMS/MS analysis
[12] = target: T1, Transcriptional regulator MvfR (Pseudomonas aeruginosa PA14); assay: Antagonist activity at PqsR in Pseudomonas aeruginosa IPCD1451 clinical isolate assessed as inhibition of pyocyanin level at 200 nM incubated for 16 hrs by absorbance based assay
[13] = target: T1, Transcriptional regulator MvfR (Pseudomonas aeruginosa PA14); assay: Antagonist activity at PqsR in wild-type Pseudomonas aeruginosa PAO1-L assessed as inhibition of pyocyanin level at 200 nM incubated for 16 hrs by absorbance based assay; details: filed as antagonist
[14] = target: T1, Transcriptional regulator MvfR (Pseudomonas aeruginosa PA14); assay: Antagonist activity at PqsR in wild-type Pseudomonas aeruginosa PAO1-L assessed as reduction in HQNO level at 0.2 uM by LCMS/MS analysis relative to control; parameters: scale not given: the % may be the effect or the level left
[15] = target: T1, Transcriptional regulator MvfR (Pseudomonas aeruginosa PA14); assay: Antagonist activity at PqsR in Pseudomonas aeruginosa IPCD48 clinical isolate assessed as reduction in PQS level at 0.2 uM by LCMS/MS analysis; details: filed as antagonist
[16] = target: T1, Transcriptional regulator MvfR (Pseudomonas aeruginosa PA14); assay: Antagonist activity at PqsR in Pseudomonas aeruginosa IPCD1331 clinical isolate assessed as inhibition of pyocyanin level at 200 nM incubated for 16 hrs by absorbance based assay; details: filed as antagonist
[17] = target: T1, Transcriptional regulator MvfR (Pseudomonas aeruginosa PA14); assay: Antagonist activity at PqsR in Pseudomonas aeruginosa IPCD48 clinical isolate assessed as inhibition of pyocyanin level at 200 nM incubated for 16 hrs by absorbance based assay; details: filed as antagonist
[18] = target: T1, Transcriptional regulator MvfR (Pseudomonas aeruginosa PA14); assay: Antagonist activity at PqsR in wild-type Pseudomonas aeruginosa PAO1-L assessed as reduction in PQS level at 0.2 uM by LCMS/MS analysis; details: filed as antagonist
[19] = target: T1, Transcriptional regulator MvfR (Pseudomonas aeruginosa PA14); assay: Antagonist activity at PqsR in wild-type Pseudomonas aeruginosa PA14 assessed as inhibition of pyocyanin level at 200 nM incubated for 16 hrs by absorbance based assay; details: filed as antagonist
Pseudomonas aeruginosa [20] = assay: Inhibition of biofilm formation in GFP-labeled Pseudomonas aeruginosa PAO1-L at 1 uM incubated for 16 hrs by PI staining based confocal laser scanning microscopy; type: functional, organism-based
Summary of the method: (§3)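 GFP-tagged strain (pMMG) grown in RPMI-1640 with 20 mM glucose and 2 μM FeCl3. Seeded at OD600 0.01 on glass coverslips, static 1.5 h at 37 °C. Compound added at 1 μM, then shaken at 60 rpm and 37 °C for 16 h. Tobramycin 100 μg/mL plus propidium iodide 2 μM for a further 2 or 6 h. CLSM, 5 random z-stacks per coverslip.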

Pseudomonas aeruginosa [21] = assay: Potentiation of Tobramycin-induced antibiofilm activity in Pseudomonas aeruginosa PAO1-L at 1 uM preincubated for 16 hrs followed by tobramycin addition measured for 2 to 6 hrs by PI staining based confocal laser scanning microscopy; type: functional, organism-based; details: time 18-22 hrs; summary of the method: as §3
[22] = target: T1, Transcriptional regulator MvfR (Pseudomonas aeruginosa PA14); assay: Antagonist activity at PqsR in wild-type Pseudomonas aeruginosa PAO1-L assessed as reduction in HHQ level at 0.2 uM by LCMS/MS analysis; details: filed as antagonist
[23] = target: T1, Transcriptional regulator MvfR (Pseudomonas aeruginosa PA14); assay: Antagonist activity at PqsR in Pseudomonas aeruginosa LESB58 clinical isolate assessed as reduction in AQ level at 0.2 uM by LCMS/MS analysis; details: filed as antagonist
[24] = target: T1, Transcriptional regulator MvfR (Pseudomonas aeruginosa PA14); assay: Antagonist activity at PqsR in Pseudomonas aeruginosa IPCD1451 clinical isolate assessed as reduction in HQNO level at 0.2 uM by LCMS/MS analysis
[25] = target: T1, Transcriptional regulator MvfR (Pseudomonas aeruginosa PA14); assay: Antagonist activity at PqsR in Pseudomonas aeruginosa IPCD1331 clinical isolate assessed as reduction in HHQ level at 0.2 uM by LCMS/MS analysis
[26] = target: T1, Transcriptional regulator MvfR (Pseudomonas aeruginosa PA14); assay: Antagonist activity at PqsR in Pseudomonas aeruginosa LESB58 clinical isolate assessed as reduction in HQNO level at 0.2 uM by LCMS/MS analysis relative to control; parameters: scale not given: the % may be the effect or the level left
[27] = target: T1, Transcriptional regulator MvfR (Pseudomonas aeruginosa PA14); assay: Antagonist activity at PqsR in wild-type Pseudomonas aeruginosa PA14 assessed as reduction in PQS level at 0.2 uM by LCMS/MS analysis; details: filed as antagonist
[28] = target: T1, Transcriptional regulator MvfR (Pseudomonas aeruginosa PA14); assay: Antagonist activity at PqsR in wild-type Pseudomonas aeruginosa PA14 assessed as reduction in HHQ level at 0.2 uM by LCMS/MS analysis; details: filed as antagonist
Pseudomonas aeruginosa [29] = assay: Inhibition of biofilm formation in Pseudomonas aeruginosa PAO1-L at 10 uM incubated for 6 to 24 hrs by SYTO9/PI staining based confocal laser scanning microscopy; type: functional, organism-based; details: time 6-24 hrs; summary of the method: as §2
A549 = assay: Cytotoxicity against human A549 cells assessed as cell viability upto 100 uM incubated for 24 hrs by resazurin reduction assay; type: toxicity, cell-based; details: a549, 24 h
Summary of the method: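 A549 cells in DMEM with 10% FBS and 1% PSN, seeded at 1 × 10^4 cells/well. Compound at 1, 50 and 100 μM in sextuplicate, 24 h at 37 °C and 5% CO2. Vehicle control 1% DMSO; positive control 100 μM K2Cr2O7. Alamar blue added for 4–6 h, fluorescence read at ex 510/em 590 nm, normalized to DMSO.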

[30] = target: T1, Transcriptional regulator MvfR (Pseudomonas aeruginosa PA14); assay: Antagonist activity at PqsR in Pseudomonas aeruginosa IPCD48 clinical isolate assessed as reduction in HHQ level at 0.2 uM by LCMS/MS analysis; details: filed as antagonist

Structure (SMILES): Cn1c(NCC(O)COc2ccc(CC#N)cc2)nc2cc(Cl)c(Cl)cc21 (centres undefined)
- IC50 [1]: Not Active
- IC50 [2]: Not Active

Structure (SMILES): CC(C)n1c(NCC(O)COc2ccc(CC#N)c(F)c2)nc2ccc(Cl)cc21 (centres undefined)
- inhibition [3]: > 50%

Structure (SMILES): N#CCc1ccc(OCC(O)CNc2nc3ccc(Cl)cc3n2C2CCC2)cc1 (centres undefined)
- inhibition [3]: > 50%

Structure (SMILES): Cn1c(NCC(O)COc2ccc(CC#N)cc2)nc2ccc(C(F)(F)F)cc21 (centres undefined)
- IC50 [1]: Not Active
- IC50 ([2]; read-out: IC50): 1500 nM

Structure (SMILES): CC(C)n1c(NCC(N)COc2ccc(CC#N)cc2)nc2ccc(Cl)cc21 (centres undefined)
- IC50 [1]: Not Active

The next lines start with results.

- inhibition [3]: > 50%
Structure (SMILES): COCCn1c(NCC(O)COc2ccc(CC#N)cc2)nc2ccc(Cl)cc21 (centres undefined)

- IC50 [1]: Not Active
Structure (SMILES): N#CCc1ccc(OCC(O)CNc2nc3ccc(Cl)cc3n2CCOCc2ccccc2)cc1 (centres undefined)

- inhibition [4]: Active
- inhibition [5]: Active
- Activity [6]: 20%
- Activity [7]: 20%
- Activity [8]: 20%
- Activity [10]: 20%
- Activity [11]: inactive
- inhibition [12]: inactive
- inhibition [13]: Active
- Activity [14]: 20%
- Activity [15]: Active
- inhibition [16]: Active
- inhibition [17]: Active
- Activity [18]: Active
- inhibition [19]: Active
- Activity [22]: Active
- Activity [23]: Active
- Activity [24]: inactive
- Activity [25]: inactive
- Activity [26]: 20%
- Activity [27]: Active
- Activity [28]: Active
- Activity [30]: Active
Structure (SMILES): CC(C)n1c(NCC(O)COc2ccc(CC#N)cc2)nc2ccc(Cl)cc21 (centres undefined)
- Activity (Pseudomonas aeruginosa [9]): Active
- inhibition (Pseudomonas aeruginosa [20]): inactive
- Activity (Pseudomonas aeruginosa [21]): Active
- inhibition (Pseudomonas aeruginosa [29]): inactive
- Activity (A549): Non-Toxic

- IC50 [1]: Not Active
- IC50 [2]: Not Active
Structure (SMILES): CN(C)CCn1c(NCC(O)COc2ccc(CC#N)cc2)nc2ccc(Cl)cc21 (centres undefined)
